High-throughput results from PubChem.
A selection: hits, their analogues and other compounds. The true share with any hit is near 2.6%.
SENP7 block = SENP7 protease inhibition; Q9BQF6; recombinant SENP7, Z-RLRGG-aminoluciferin luminescence, 40 min; inhibition, % at 5 µM; 1.5% of 330,000 active; AID 434973;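 active = inhibition above about 50% at the single test dose, limit read from the data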
SENP1 inh = SENP1 (human) catalytic domain inhibition; inhibition, % at 10 µM; 0.21% of 360,000 active; AID 624204; recombinant SENP1 catalytic domain, CyPet-SUMO1-YPet FRET cleavage;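 active = inhibition at least 30% at 10 µM, raw YFP signal under a set limit, fluorescence ratio 0.5 to 1.5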
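Material – human SENP1 catalytic domain · Input – SENP1 enzyme, 20 pM final · Compound dosing – single concentration of 10 µM compound, 0.5% DMSO final · Timing – enzyme reaction for 50 min at room temperature, dark · Measured by – FRET fluorescence in CFP and YFP emission channels · Control set – no-enzyme wells low, DMSO-plus-enzyme wells high control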
SENP8 block-1 = SENP8 protease inhibition; Q96LD8; purified SENP8, Z-RLRGG-aminoluciferin cleavage, luminescence; inhibition, % at 10 µM; 1.2% of 330,000 active; AID 2540; in the data active = inhibition above about 50%
SENP8 block-2 = blocks human SENP8 cleavage of Nedd8 substrate; recombinant SENP8, Nedd8 substrate fluorescence; inhibition, % at 20 µM; AID 602440; 0.64% of 360,000 active; Q96LD8; in the data active = inhibition mostly above about 40%, no sharp cut-off; inactive = mostly below about 27%
SENP6 block = inhibitors of human SENP6 protease. Recombinant SENP6 catalytic domain, aminoluciferin luminescence. inhibition, % at 10 µM. 1.8% of 330,000 active. Q9GZR1. AID 2599;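 active = inhibition above about 50% at the single tested dose, limit read from the data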
Target sequence (Q9GZR1 628-1112 limits assumed): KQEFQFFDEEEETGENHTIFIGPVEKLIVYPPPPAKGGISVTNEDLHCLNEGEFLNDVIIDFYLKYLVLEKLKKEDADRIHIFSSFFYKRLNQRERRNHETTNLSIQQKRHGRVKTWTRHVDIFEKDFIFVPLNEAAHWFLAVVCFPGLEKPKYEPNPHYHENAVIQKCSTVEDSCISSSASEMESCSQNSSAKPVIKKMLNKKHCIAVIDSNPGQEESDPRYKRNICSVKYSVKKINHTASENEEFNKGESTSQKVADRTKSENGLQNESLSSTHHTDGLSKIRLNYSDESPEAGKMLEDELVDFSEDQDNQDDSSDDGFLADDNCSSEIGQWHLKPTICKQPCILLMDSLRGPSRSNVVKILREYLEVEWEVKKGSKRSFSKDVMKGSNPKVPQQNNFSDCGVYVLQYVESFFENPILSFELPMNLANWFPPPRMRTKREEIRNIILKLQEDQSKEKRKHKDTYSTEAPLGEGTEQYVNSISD
Platelet DG rel = modulates dense granule release in human platelets; inhibition, %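 (compounds screened at 7.5 µM in platelet-rich plasma)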; AID 1663; 0.22% of 300,000 active; human platelet-rich plasma, SFLLRN dense granule ATP release, luminescence;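 active = mean replicate score, as percent of positive control, at or above 50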
SENP1 conf = confirmation of human SENP1 SUMO protease inhibitors. inhibition, % at 10 µM. recombinant SENP1, CyPet-SUMO1-YPet FRET cleavage. shares compounds with SENP1 inh. 34% of 520 active; in the data active = inhibition mostly above about 35%, no sharp cut-off; inactive = mostly below about 32%
SENP1 kinetic = SENP1 (human) inhibition, kinetic confirmation | shares compounds with SENP1 inh | recombinant SENP1, CyPet-SUMO1-YPet FRET kinetic cleavage | inhibition, % at 10 µM | 26% of 520 active; in the data active = inhibition mostly above about 32%, no sharp cut-off; inactive = mostly below about 29%
Hits are given with their value; n = inactive; x = no result given.

SMILES	SENP7 block	SENP1 inh	SENP8 block-1	SENP8 block-2	SENP6 block	Platelet DG rel	SENP1 conf	SENP1 kinetic
CC(=O)c1ccccc1NC(=O)CSc1n[nH]c(=O)n1C1CC1	n	n	n	n	n	x	x	x
CCC1CCCCN1CCCNS(=O)(=O)c1ccc2c(c1)oc(=O)n2C (stereo not given)	n	31	n	n	n	n	n	n
O=[N+]([O-])c1ccc(O)c(CN2CCCCCC2)c1	n	n	n	n	n	n	x	x
O=C(NNc1nc2c(F)cccc2s1)c1cc(=O)c2ccccc2o1	74	33	94	n	98	n	66	57
COc1ccc(-c2c(O)c(C#N)c(-c3ccccc3)n(-c3ccc(OC)cc3)c2=O)cc1	n	78	n	n	n	n	n	n
O=C(CN1C(=O)/C(=C\C=C\c2ccccc2)SC1=S)Nc1ccc(F)cc1	n	66	n	n	n	n	63	41
COc1cc(/C=C2\SC(=Nc3c(C)n(C)n(-c4ccccc4)c3=O)NC2=O)ccc1O	x	42	x	n	x	x	59	41
Cc1cc(C)c2c(c1)/C(=N\N=c1\sc3ccccc3n1C)C(=O)N2	n	37	n	n	n	n	n	n
C=CCNc1nc(-c2ccc([N+](=O)[O-])cc2)cs1	n	50	n	n	n	n	n	n
COc1ccc(-c2noc(-c3ccccc3-c3ccccc3)n2)cc1	n	n	n	n	n	n	x	x
CCn1c(C)c(C(=O)c2ccccc2)c(C#N)c1C(=O)O	n	n	n	n	n	n	x	x
O=C(CC1c2ccccc2C=C(c2ccsc2)N1c1ccc(-c2cccnc2)cc1)C1CC1 (stereo not given)	x	n	x	n	x	x	x	x
CC1CCCCC1NC(=O)CN1C(=O)NC(C)(c2cc(F)ccc2F)C1=O (stereo not given)	n	n	n	n	n	x	x	x
CCCCNC(=O)C1C(c2ccc(C(F)(F)F)cc2)=Nc2ccccc2N1C(=O)c1ccc2nc(C)[nH]c2c1 (stereo not given)	x	n	x	n	x	x	x	x
COc1ccccc1-n1cc(C(=O)c2cc(Cl)ccc2O)cc(C#N)c1=O	n	46	n	n	n	n	39	n
NC(=O)N/N=C/c1ccc(N2CCOCC2)s1	n	47	n	n	n	n	75	52
COc1cc(S(=O)(=O)Nc2ccc3c(c2)C(=O)N(C)C3=O)ccc1NC(C)=O	n	54	n	n	n	x	41	43
COc1ccc(C2=Nc3cccc4cccc(c34)N2)cc1	n	n	n	n	n	n	x	x
COc1ccc(S(=O)(=O)N2CCN(C)CC2c2ccccc2)cc1OC (stereo not given)	n	n	n	n	n	x	x	x
CC(C)Oc1cccc(C(=O)NC(=S)Nc2ccc3c4c(cccc24)CC3)c1	n	37	n	n	n	x	n	n
Nc1cc([N+](=O)[O-])ccc1Nc1ccccc1	n	56	n	n	n	n	39	n
COc1ccc([C@H]2CC(=O)C=C(c3ccc(C(=O)O)cc3)C2)cc1OC	n	n	n	n	n	x	x	x
COC(=O)/C=c1/s/c(=C(\C#N)C(=O)NCc2ccco2)n(-c2ccc(C)cc2)c1=O	n	37	n	n	n	n	n	n
COc1ccccc1C#Cc1cnc2c(c1)C(=O)N([C@H](C)CO)C[C@H](C)[C@@H](CN(C)S(=O)(=O)c1cn(C)cn1)O2	x	n	x	n	x	x	x	x
C[C@@H]1CN([C@@H](C)CO)S(=O)(=O)c2ccc(Br)cc2O[C@H]1CN(C)C(=O)Cc1cccnc1	x	n	x	n	x	x	x	x
SMILES	SENP7 block	SENP1 inh	SENP8 block-1	SENP8 block-2	SENP6 block	Platelet DG rel	SENP1 conf	SENP1 kinetic
COC(=O)[C@]12CCCCC=C1N(CCc1ccc(OC)c(OC)c1)C(=O)[C@H](CC(=O)NCCC(C)C)C2	x	n	x	n	x	x	x	x
O=C(Cn1c(O)c(/C=C2\C=Nc3ccccc32)sc1=O)Nc1ccc2c(c1)OCO2	n	46	n	n	n	n	n	n
CC(=O)c1ccc(NC(=O)c2noc3c2CCCCC3)cc1	n	n	n	n	n	n	x	x
O=C1C(Cl)=C(N2CCCC2)C(=O)N1c1ccc(F)cc1	n	35	n	n	n	n	n	n
COc1ccc(/C=C2\SC(=S)N(CCC(=O)NC3=NCCS3)C2=O)cc1OC	n	53	n	n	n	n	n	n
O=[N+]([O-])c1ccc(Nc2ccccc2O)c([N+](=O)[O-])c1	x	50	x	n	x	x	n	n
CCOc1ccccc1NC(=O)c1cc(C(=O)c2cc(OC)ccc2O)coc1=N	n	46	n	n	n	n	n	n
CCOC(=O)C1=C(c2ccccc2)NC(=O)NC1c1cc(Cl)c(O)c(OC)c1 (stereo not given)	n	32	n	n	n	n	n	n
CCc1ccc2nc(SCC(=O)Nc3ccccc3N3CCOCC3)c(C#N)cc2c1	n	48	n	n	n	n	n	n
S=c1nccc(-c2ccc3c(c2)CCO3)[nH]1	n	n	n	n	n	n	x	x
CSC1=NSC2=NC(=O)/C(=C\c3cccs3)C(=N)N12	x	n	x	n	x	n	x	x
COc1ccc(N(C)C(=O)Nc2ccc3nsnc3c2)cc1	x	56	x	n	x	n	n	n
O=C(c1ccccc1)c1cc2ccccc2oc1=O	n	n	n	n	n	n	x	x
COc1ccc(-c2ccc3c(c2)S(=O)(=O)c2cccc(C(=O)NCc4cc(C)oc4C(F)(F)F)c2C3=O)cc1OC	n	59	n	n	n	x	44	34
O=C1/C(=C/c2ccc([N+](=O)[O-])cc2)C=C(c2ccccc2)N1c1ccccc1	n	40	n	n	n	n	n	n
O=C(N/N=C/c1ccncc1)c1cccc(S(=O)(=O)Nc2ccc(Cl)cc2)c1	n	n	n	n	n	n	x	x
N#CCSc1ccccc1NC(=O)CN1C(=O)C(=O)N(Cc2ccccc2)C1=O	n	38	n	n	n	x	n	n
CC(C)c1cccc(-c2csc(C(C)(O)c3ccc(F)c(F)c3)n2)c1 (stereo not given)	x	n	x	n	x	x	x	x
c1ccc(NC2=Nc3cccc4cccc2c34)cc1	n	74	n	n	n	n	43	n
Cc1occc1C(=O)N/N=C/C=C/c1ccc(N(C)C)cc1	n	n	n	n	n	n	x	x
O=C(NNc1nc2c(F)cccc2s1)c1ccc(F)cc1	n	n	n	n	n	n	x	x
COc1cccc2c1-c1c(O)cccc1C2=O	n	31	n	n	n	n	42	n
Cn1c(-c2ncc(F)cc2F)cc2onc(-c3c(F)cccc3Cl)c2c1=O	n	n	n	n	n	x	x	x
NC(=O)c1cnn(-c2cc(Oc3ccccc3)ncn2)c1N	n	n	n	n	n	n	x	x
COc1cc(/C=C2\SC(=S)N(CCC(=O)NCCc3ccccc3)C2=O)cc(OC)c1OC	n	35	n	n	n	n	n	n
COC(=O)C1CC(O)CN1C(=O)Nc1ccccc1 (stereo not given)	n	30	n	n	n	n	n	n
